# ARFGAP1 inhibitor – inhibits rat ARF GTPase activating protein 1. inhibition, % at 16.5 µM. Q62848. Arfgap1-stimulated ARF1 GTP hydrolysis, GDP FP detection. AID 651572. 360,000 compounds, 0.26% hits;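 active = inhibition above a per-plate limit, mean inhibition of low control wells plus 3 SD, cut at about 25% in these data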;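 also: 0% = DMSO wells with enzyme and 100% = wells lacking Arfgap1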
# Target sequence (Q62848 1-136 limits assumed): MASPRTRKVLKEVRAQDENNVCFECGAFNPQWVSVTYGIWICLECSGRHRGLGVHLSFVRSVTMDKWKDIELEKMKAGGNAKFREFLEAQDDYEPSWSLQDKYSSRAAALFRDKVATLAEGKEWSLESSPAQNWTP
#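 Material: rat Arfgap1 GAP domain (His6, aa 1-136), purified enzyme. Also added: human ARF1(Δ1-17)-GTP substrate. Compound dosing: 16.5 µM single point, 1.26% DMSO. Timing: enzyme reaction 120 min at 25 °C after 20 min preincubation. Signal: GDP detection by fluorescence polarization. Read-out basis: percent inhibition of GAP-stimulated GDP formation, scaled between DMSO and no-Arfgap1 medians.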
# PAFAH1B3 inh – PAFAH1B3 (human) inhibition | recombinant PAFAH1B3, FP-rhodamine probe, fluorescence polarization | Q15102 | 340,000 compounds, 0.28% hits | inhibition, % at 3.39 µM | AID 492972;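 active = inhibition above the screen-wide average of all tested compounds plus 3 SD, cut at about 25% in these data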;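 also: 0% = enzyme with DMSO only and 100% = wells lacking PAFAH1B3 protein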
# PAFAH1B2 FP inh – blocks human PAF acetylhydrolase 1b catalytic subunit 2 | P68402 | recombinant PAFAH1B2, FP-rhodamine activity probe, fluorescence polarization | inhibition, % at 3.39 µM | 340,000 compounds, 1.2% hits | AID 492953;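 active = inhibition above the mean of all tested compounds plus 3 SD, cut at about 24% in these data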;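 also: 0% = enzyme with DMSO and 100% = wells lacking PAFAH1B2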
# ASAP1 GAP inh – blocks human ASAP1-stimulated Arf1 GTP hydrolysis; inhibition, % at 16.5 µM; 360,000 compounds, 0.19% hits; Q9ULH1; AID 624377; GDP FP detection; in the data active = inhibition above about 25%;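 also: 0% = vehicle with enzyme and substrate and 100% = no enzyme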
# pPAFAH inh – pPAFAH (human) enzyme inhibition; recombinant pPAFAH, FP-rhodamine probe fluorescence polarization; inhibition, % at 3.39 µM; 330,000 compounds, 1.5% hits; AID 463082;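 active = inhibition above the mean inhibition across the screen plus 3 SD, cut at about 25% in these data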;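 also: inhibitors block binding of the rhodamine activity-based probe so polarization drops; 0% = enzyme with DMSO and 100% = wells lacking pPAFAH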
# PAFAH2 inh – inhibitors of human PAFAH2; recombinant PAFAH2, FP-rhodamine activity probe, fluorescence polarization; inhibition, % at 3.39 µM; Q99487; AID 492956; 340,000 compounds, 0.99% hits;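 active = inhibition above the mean over all tested compounds plus 3 SD, cut at about 30% in these data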;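 also: inhibitors block probe labeling of enzyme so polarization drops; 0% = enzyme with DMSO and 100% = wells lacking PAFAH2 protein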
# ARFGAP1 inh conf – rat ARFGAP1 inhibition, confirmed | shares compounds with ARFGAP1 inhibitor | ARFGAP1-stimulated ARF1 GTP hydrolysis, GDP tracer FP | inhibition, % at 16.5 µM | 890 compounds, 30% hits;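 active = average inhibition over triplicates above the hit cutoff set in the earlier primary screen, cut at about 25% in these data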;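 also: 0% = Arfgap1 plus ARF1-GTP with DMSO and 100% = wells lacking Arfgap1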
# Target sequence (Q62848 whole entry, looked up): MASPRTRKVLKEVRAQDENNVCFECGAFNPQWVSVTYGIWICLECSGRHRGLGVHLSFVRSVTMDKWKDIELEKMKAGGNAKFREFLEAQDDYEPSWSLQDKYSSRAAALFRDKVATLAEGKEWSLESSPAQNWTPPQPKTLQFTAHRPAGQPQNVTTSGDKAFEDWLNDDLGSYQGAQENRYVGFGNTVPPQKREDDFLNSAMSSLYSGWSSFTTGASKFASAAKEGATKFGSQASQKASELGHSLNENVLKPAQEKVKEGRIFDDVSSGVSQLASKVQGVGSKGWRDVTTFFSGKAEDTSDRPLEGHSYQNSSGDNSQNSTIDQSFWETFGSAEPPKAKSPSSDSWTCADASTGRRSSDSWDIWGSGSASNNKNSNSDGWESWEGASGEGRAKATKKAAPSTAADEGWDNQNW
# An asterisk follows results filed as active; / = no result shown. Most compounds without a hit are left out; they make up all but 2.7% or so of the library.
SMILES,ARFGAP1 inhibitor,PAFAH1B3 inh,PAFAH1B2 FP inh,ASAP1 GAP inh,pPAFAH inh,PAFAH2 inh,ARFGAP1 inh conf
COC(=O)c1cc2c(c3c4ccccc4n(S(=O)(=O)c4ccc(OC)cc4)c13)C(=O)N(Cc1ccc(N(C)C)cc1)C2,-15,/,/,-2,/,/,/
COc1cc2oc(-c3ccc(O)cc3)cc(=O)c2c(O)c1OC,36*,9,9,8,2,6,8
O=C(COC(=O)CNS(=O)(=O)c1ccc2ccccc2c1)Nc1ccccc1Sc1ccccc1,30*,5,12,8,15,-3,7
COc1ccc(-n2c(=O)c3c4c(sc3n(CC(=O)Nc3cc(C)[nH]n3)c2=O)CCCC4)c(OC)c1,33*,-1,-3,10,-11,-9,33*
CCn1c2ccccc2c2cc(NC(=O)CSc3nnc(-c4cccc(OC)c4)n3N)ccc21,31*,3,5,1,17,0,26*
Nc1nc(-c2c[nH]c3ccccc23)cs1,5,4,8,2,1,-1,/
CC(Sc1nnc(-c2cccnc2)n1N)C(=O)Nc1ccc2c(c1)OCCO2 (stereo not drawn),-1,8,-1,5,/,2,/
Oc1ccc(/C=N/Nc2cccc3cccnc23)c(O)c1,51*,18,7,3,16,5,16
COc1cc(NC(=O)COc2ccc([N+](=O)[O-])cc2)ccc1NC(=O)c1ccco1,58*,/,/,12,/,/,75*
Cc1noc(C)c1S(=O)(=O)N(C)C[C@@H]1OCc2cnnn2CCCC(=O)N([C@@H](C)CO)C[C@@H]1C,4,/,/,3,/,/,/
O=C(CCCNC(=O)/C(=C/c1ccccc1F)NC(=O)c1ccccc1)OCc1ccccc1,27*,2,5,-5,0,1,4
Cc1cc(C)c(S(=O)(=O)c2ccc(F)cc2C)c(Cl)n1,30*,3,-1,9,3,5,1
O=C(/C=C/c1ccco1)Nc1ccc(N2CCCC2)cc1,26*,7,5,12,8,-9,-1
O=C(N[C@@H](Cc1cccnc1)C(=O)N1CCC[C@H]1C(=O)NCCc1ccccc1Cl)c1ccc(Cl)c(Cl)c1,3,/,/,2,/,/,/
O=C(Nc1ccc(CN2CCOCC2)cc1)c1ccc(-c2cc(Cl)ccc2Cl)o1,37*,-12,-16,13,3,-34,25*
Cc1ccccc1-n1c(=O)cc(N2CCc3ccccc32)[nH]c1=O,25*,8,2,-5,-1,4,-4
CCOc1ccc(OCCC(=O)N(CCOC)c2c(N)n(Cc3ccccc3)c(=O)[nH]c2=O)cc1,12,-1,2,7,/,8,/
O=C(OCc1ccccc1)N1CCN(C(c2ccnc3ccccc23)c2nnnn2-c2ccc3c(c2)OCCO3)CC1 (stereo not drawn),6,/,/,-5,/,/,/
O=C(Nc1ccc(S(=O)(=O)N2CCCCCC2)cc1)c1[nH]ncc1[N+](=O)[O-],5,4,7,-2,16,4,/
O=c1[nH]c2ccccc2nc1-c1c[nH]c2ccccc12,26*,5,1,4,9,-4,13
N#Cc1c(NC(=O)CCC(=O)O)sc2c1CCCCC2,-9,7,6,14,10,13,/
CC1CCCCN1CC(O)COCCC12CC3CC(CC(C3)C1)C2 (stereo not drawn),25*,14,1,7,1,0,-8
CC(C)(C)OC(=O)N1CCC[C@@H]1C(=O)N1CCC[C@@H]1C(=O)NCc1ccccc1,-3,/,/,5,/,/,/
Nc1c(-c2ccc(F)c(F)c2)nc2ncccn12,-5,/,/,-7,/,/,/
O=C(COC(=O)CSc1ccc([N+](=O)[O-])cc1)NCc1cccs1,26*,3,9,7,13,-5,9
SMILES,ARFGAP1 inhibitor,PAFAH1B3 inh,PAFAH1B2 FP inh,ASAP1 GAP inh,pPAFAH inh,PAFAH2 inh,ARFGAP1 inh conf
COC(=O)c1ccc(N2CCN(C)CC2)c(NC(=O)COc2ccccc2Cl)c1,27*,1,2,4,-1,7,2
CC(=O)NCCNc1nc2cc(-c3ccsc3)sc2c(=O)n1C,1,/,/,-1,/,/,/
COc1ccccc1C(=O)c1nc2ccccc2n1C,25*,9,-1,-9,4,7,-6
CN(CCO)C1=NS(=O)(=O)c2cc([N+](=O)[O-])ccc21,30*,6,4,4,4,1,-2
COc1cccc(NC(=O)COC(=O)c2ccc3c(c2)OCCO3)c1,3,/,/,6,/,/,/
CC(=O)c1c(C)nc(Nc2nc3ccccc3s2)nc1C,25*,/,/,-10,-4,/,-1
COc1cc(Nc2cc(C)n(-c3ccc(Cl)c(OC)c3)c(=O)c2)ccc1Cl,-4,/,/,-3,/,/,/
CN1OC[C@@H]2CN(CC3CCCCC3)[C@H](c3ccc(-c4ccc(C#N)cc4)cc3)C[C@@H]21,5,/,/,5,/,/,/
COc1cccc(-c2nnc3sc(-c4ccccn4)nn23)c1,41*,8,0,23,-2,-1,45*
CCC1CCc2sc(C(=O)OCC(=O)N(CCOC)c3c(N)n(Cc4ccccc4)c(=O)[nH]c3=O)cc2C1 (stereo not drawn),4,4,0,1,5,3,/
Cc1ccc(C2(C)NC(=O)N(CC(=O)NC(=O)NC(C)C)C2=O)cc1 (stereo not drawn),30*,5,-1,-12,1,13,-6
O=C(CCc1nc(-c2ccc(F)cc2)no1)Nc1cccc(C(=O)NC2CC2)c1,-3,10,10,-13,-1,5,/
COc1ccc(/C=C/C(=O)OCc2cc(=O)n3c(n2)sc2ccccc23)cc1,2,-16,3,23,-4,-2,/
O=C(NC(=S)NC12CC3CC(CC(C3)C1)C2)c1ccc(F)cc1,-17,/,/,-4,2,/,/
Clc1ccc(-c2noc(COc3ccccc3)n2)cc1,7,-1,3,3,1,-1,/
COC(=O)c1cc2c(c3c4cc(F)ccc4n(S(=O)(=O)c4cccc(C)c4)c13)C(=O)N(Cc1ccc(C(F)(F)F)cc1)C2,8,/,/,-3,/,/,/
CCOCCCNC(=O)c1ccc(CS(=O)(=O)Cc2cccc(C)c2)o1,8,4,-2,5,0,-3,/
COc1cc(CN2CCNC(=O)C2CC(=O)N(C)CCN2CCOCC2)cc(OC)c1 (stereo not drawn),28*,-2,-3,10,/,-1,-7
CCOC(=O)C(NC(=O)c1ccccc1)=C(C)C,1,5,2,15,3,5,/
O=C(N[C@H](Cc1ccccc1)C(=O)N1CCN(CC(=O)N2CCCC2)CC1)[C@H]1O[C@@H](n2ccc(=O)[nH]c2=O)[C@H](O)[C@@H]1O,2,/,/,-2,/,/,/
O=C1OC2(CCCCC2)OC(=O)C1=CNc1nccs1,-10,2,2,-3,-1,18,/
